Experimental data of several laboratories.
Lines come from different studies, so protocols differ.
Target: Serine/threonine-protein kinase D1 (PRKD1, Homo sapiens, UniProt Q15139)
Residues used in one study (Q15139 1-912): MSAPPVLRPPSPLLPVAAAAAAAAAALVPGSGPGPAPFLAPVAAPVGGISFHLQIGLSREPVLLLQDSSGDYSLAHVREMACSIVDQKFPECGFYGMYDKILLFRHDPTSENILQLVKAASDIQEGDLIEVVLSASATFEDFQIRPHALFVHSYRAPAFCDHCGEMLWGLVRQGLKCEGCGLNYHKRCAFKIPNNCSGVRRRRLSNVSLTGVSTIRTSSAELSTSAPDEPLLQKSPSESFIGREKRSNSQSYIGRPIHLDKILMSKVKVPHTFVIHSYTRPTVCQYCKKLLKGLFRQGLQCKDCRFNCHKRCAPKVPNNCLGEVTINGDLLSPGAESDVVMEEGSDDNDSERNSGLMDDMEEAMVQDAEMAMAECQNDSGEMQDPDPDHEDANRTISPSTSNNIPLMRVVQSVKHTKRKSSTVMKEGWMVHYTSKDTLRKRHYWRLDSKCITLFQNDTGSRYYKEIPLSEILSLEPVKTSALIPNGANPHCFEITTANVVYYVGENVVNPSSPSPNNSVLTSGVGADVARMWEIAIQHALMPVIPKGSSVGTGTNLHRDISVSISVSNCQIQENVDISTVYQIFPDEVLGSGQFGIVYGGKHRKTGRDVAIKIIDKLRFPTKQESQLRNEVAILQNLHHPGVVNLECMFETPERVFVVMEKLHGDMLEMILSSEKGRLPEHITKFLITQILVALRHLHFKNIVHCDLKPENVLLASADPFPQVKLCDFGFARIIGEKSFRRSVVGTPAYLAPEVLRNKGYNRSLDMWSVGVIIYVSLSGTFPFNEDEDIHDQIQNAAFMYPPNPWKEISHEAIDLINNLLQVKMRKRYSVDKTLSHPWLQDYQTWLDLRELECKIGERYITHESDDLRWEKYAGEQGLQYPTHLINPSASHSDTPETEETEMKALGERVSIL

For `COc1ncc2cc3ccccc3nc2c1C#N`, the remaining binding was 87% (cell-free assay, competition with immobilised ligand; 5 µM).
The remaining binding of `CN([C@@H]1CCc2c(CC(=O)O)c3cc(S(C)(=O)=O)ccc3n2C1)S(=O)(=O)c1ccc(F)cc1` is reported as 75% (cell-free assay, competition with immobilised ligand; 1 µM).
`COc1cnc(Nc2cccc(S(N)(=O)=O)c2)nc1N1CCN(c2ccccc2)CC1` has a remaining binding of 100% (binding, competition with immobilised ligand; 1 µM).
For `COc1ccnn2ncc(-c3ccnc(N(C)C)n3)c12`, the remaining binding was 100% (binding; 1 µM).
`O=S(=O)(NC1CCC(c2cc(F)ccc2F)(S(=O)(=O)c2ccc(Cl)cc2)CC1)C(F)(F)F` (stereo not drawn) has a remaining binding of 100% (cell-free assay, competition with immobilised ligand; 1 µM).
With `O=C(NCCCN1CCOCC1)c1ccc(Nc2nccc(-c3cc4ccccc4s3)n2)cc1` the remaining binding was 47% (binding, competition with immobilised ligand; 1 µM).
`O=C(NCC1CCOCC1)c1n[nH]cc1NC(=O)c1c(F)cccc1F` gave a remaining binding of 100% (binding, competition with immobilised ligand; 1 µM).
`C[C@H](c1ccnc(Nc2nc3ccc(-c4cc(N(C)C)ncn4)cc3[nH]2)c1)N1CCN(C(=O)CC(F)(F)F)CC1` has a remaining binding of 100% (cell-free assay, competition with immobilised ligand; 0.1 µM).
`CC1CCCN1c1nccc(-c2cnn3ncccc23)n1` (stereo not drawn) has a remaining binding of 100% (binding; 1 µM).
The remaining binding of `O=C(NCCCN1CCOCC1)c1ccc(Nc2ncc(Cl)c(-c3ccc(Cl)s3)n2)cc1` is reported as 30% (binding, competition with immobilised ligand; 1 µM).
The remaining binding of `CCCOc1ccc([C@@H]2[C@@H](C(=O)O)[C@H](c3ccc4c(c3)OCO4)CN2CC(=O)Nc2c(CC)cccc2CC)cc1` is reported as 96% (cell-free assay, competition with immobilised ligand; 1 µM).
With `Nc1ncc2c(n1)-c1c([nH]c3ccc(C#CC4CC4)cc13)CCCC2` the remaining binding was 100% (binding, competition with immobilised ligand; 1 µM).
`O=C(c1ccc(Nc2ncc(Cl)c(-c3cc4ccccc4s3)n2)cc1)N1CCC(N2CCCC2)CC1` has a remaining binding of 28% (binding, competition with immobilised ligand; 1 µM).
For `c1cnn2ncc(-c3ccnc(N4CCC45COC5)n3)c2c1`, the remaining binding was 87% (binding; 1 µM).
`CC(=O)c1c(NS(C)(=O)=O)c2cc(-c3ccc(Cl)cc3)c(-c3ccc(Cl)cc3Cl)nc2n(C)c1=O` gave a remaining binding of 100% (cell-free assay, competition with immobilised ligand; 1 µM).
`CN(C)c1nccc(-c2cnn3ncccc23)n1` gave a remaining binding of 57% (binding; 1 µM).
`CS(=O)(=O)N1CCCC(NC(=O)[C@H](CCC2CCCCC2)NC(=O)c2ccc(CNC(=O)c3cnc4ccccn34)cc2)C1` (stereo partly drawn) has a remaining binding of 93% (cell-free assay, competition with immobilised ligand; 0.1 µM).
With `N[C@@H]1CCN(c2nccc(-c3cnn4ncccc34)n2)C1` the remaining binding was 99% (binding; 1 µM).
`FC(F)(F)Oc1cccc(-c2cnc3ccc(-c4ccncc4)nn23)c1` has a remaining binding of 100% (cell-free assay, competition with immobilised ligand; 5 µM).
With `CN(C)c1ncc(F)c(-c2cnn3ncccc23)n1` the remaining binding was 100% (binding; 1 µM).
With `COc1cnc(Nc2cccc(S(N)(=O)=O)c2)nc1N1CCN(c2ccccc2)C(=O)C1` the remaining binding was 100% (binding, competition with immobilised ligand; 1 µM).
